Screening data from PubChem.
T cell modulator = T cell immune modulators affecting CD8 T cell-vesicle binding. 2C CD8+ T cell-vesicle binding, flow cytometry; stronger effect = lower value. response (vesicle binding), % at 7 µM. hit rate 0.068% among 330,000. AID 2052;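 active = response, share of CD8 T cells binding vesicles, and their 90th percentile fluorescence all below set limits, cut at about 80% in these data, passing the limit was not always enough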;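 also: values below 100% mean blocked vesicle binding to the CD8+ T cells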
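Assay system – 2C mouse CD8+ T cells · Also added – QL9-loaded Drosophila micro-vesicles · Timing – Cell–vesicle co-incubation 1.5 h at 37 °C, staining 20 min on ice · Signal – flow cytometry of vesicle-bound cells · Measure – percent CD8+ FL2 mean versus row control · Controls – Peptide-free naked vesicles (low) and QL9 vesicles with 0.7% DMSO vehicle (high)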
CHT PAM = allosteric activators of human choline transporter CHT; Q9GZV3; CHT-expressing cells, membrane potential dye, choline EC20; stronger effect = higher value; LV-AA mutant CHT in HEK293 cells; B-score at 10 µM; hit rate 0.49% among 310,000;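 active = initial fluorescence not abnormally high and integrated response B-score, plate-corrected, over 3 SD above library mean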
CHT block = inhibitors of human choline transporter CHT; Q9GZV3; CHT-expressing cells, membrane potential dye, choline response; stronger effect = lower value; B-score at 10 µM; hit rate 0.86% among 310,000; AID 488975;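 active = B-score over 3 SD under the library average, and starting fluorescence ratio not unusually high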;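 also: choline stimulus applied at its EC90 after an EC20 pre-addition; B-score computed on integrated fluorescence ratio after choline addition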
VLA-4 inh = inhibition in a human VLA-4 binding assay | inhibition, % (about 7 µM as worked out from the volumes in the protocol) | hit rate 0.2% among 330,000 | P13612 | AID 2557 | VLA-4 expressing cells, ligand binding flow cytometry; in the data active = inhibition above about 50%
Target sequence (P13612 whole entry, looked up): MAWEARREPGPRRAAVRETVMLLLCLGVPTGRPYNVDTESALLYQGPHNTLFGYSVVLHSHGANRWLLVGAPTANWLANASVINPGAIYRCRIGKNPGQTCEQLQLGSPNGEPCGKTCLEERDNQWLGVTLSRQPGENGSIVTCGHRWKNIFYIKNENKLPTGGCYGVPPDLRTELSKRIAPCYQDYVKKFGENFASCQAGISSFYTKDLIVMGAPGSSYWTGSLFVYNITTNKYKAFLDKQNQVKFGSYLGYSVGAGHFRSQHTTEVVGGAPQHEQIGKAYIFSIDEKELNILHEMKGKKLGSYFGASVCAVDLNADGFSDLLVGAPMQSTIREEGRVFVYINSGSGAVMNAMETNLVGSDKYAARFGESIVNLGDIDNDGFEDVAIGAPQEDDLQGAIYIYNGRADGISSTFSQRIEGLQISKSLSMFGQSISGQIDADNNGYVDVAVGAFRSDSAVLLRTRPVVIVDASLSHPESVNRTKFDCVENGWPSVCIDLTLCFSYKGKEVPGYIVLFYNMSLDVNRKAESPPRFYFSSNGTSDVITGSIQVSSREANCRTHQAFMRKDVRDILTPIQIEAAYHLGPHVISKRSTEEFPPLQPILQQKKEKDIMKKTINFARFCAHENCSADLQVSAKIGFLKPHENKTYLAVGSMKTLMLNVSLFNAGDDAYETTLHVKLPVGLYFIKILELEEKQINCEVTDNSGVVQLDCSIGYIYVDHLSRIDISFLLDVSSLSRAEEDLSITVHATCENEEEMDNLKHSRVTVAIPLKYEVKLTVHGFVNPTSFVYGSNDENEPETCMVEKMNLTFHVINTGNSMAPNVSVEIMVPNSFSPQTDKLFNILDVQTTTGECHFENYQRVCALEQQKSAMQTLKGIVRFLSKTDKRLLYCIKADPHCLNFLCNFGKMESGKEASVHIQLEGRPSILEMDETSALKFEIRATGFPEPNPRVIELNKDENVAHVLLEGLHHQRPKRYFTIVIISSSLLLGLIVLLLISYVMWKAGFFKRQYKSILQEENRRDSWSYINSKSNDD
CHT inh conf = confirmation of human choline transporter CHT inhibitors; shares compounds with CHT block; CHT-expressing cells, choline membrane potential dye; LV-to-AA substituted CHT, HEK293 cells; CHT activity remaining % of control (stronger effect = lower value), % at 10 µM; hit rate 70% among 2,400;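 active = choline transporter activity left, mean of duplicates at 10 µM, below buffer-only control mean minus 3 SD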;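 also: depolarization triggered by choline at its EC90 following an EC20 pre-addition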
HEK293 CHT ctr = counter-screen for CHT inhibitors: effect in parental HEK293 cells; shares compounds with CHT block; membrane potential dye, choline response; active = decrease or increase beyond buffer ±3SD; hit rate 4% among 2,400; membrane potential ratio readout (active if shifted either direction beyond buffer ±3SD; no single direction) at 10 µM;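 also: parental cells lack the transporter so any hit is non-specific; ratio is peak minus trough fluorescence over baseline after EC90 choline challenge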
Hits are given with their value; - = inactive; . = no result shown. Hits are enriched below; roughly 1.5% of the tested compounds scored in any of these assays.

SMILES	T cell modulator	CHT PAM	CHT block	VLA-4 inh	CHT inh conf	HEK293 CHT ctr
Cc1ccc(C(=O)Nc2cccc(C(F)(F)F)c2)cc1NC(=O)c1csc(-c2ccncc2)n1	-	-	-8	-	25%	-
CNc1nc(-c2c[nH]c3ccccc23)cs1	-	-	-	-	.	.
O=C(/C=C/c1ccc(S(=O)(=O)N2CCOCC2)cc1)NC(CO)C(O)c1ccc([N+](=O)[O-])cc1 (centres undefined)	-	.	.	-	.	.
N#Cc1ccsc1NC(=O)c1cnccn1	-	-	-	-	.	.
CC(=O)C1=C(O)C=C(c2ccco2)CC1c1ccco1 (centres undefined)	-	-	-5.05	-	-	-
CC(Oc1ccc(Cl)cc1Cl)C(=O)Nc1ccc(S(=O)(=O)Nc2cnc3ccccc3n2)cc1 (centres undefined)	-	-	-9.9	-	46%	-
Cn1ccsc1=NC(=O)c1cccc(C#N)c1	-	-	-	-	.	.
Cc1c(C)c2ccc(OCC(=O)NCCCn3ccnc3)c(C)c2oc1=O	-	-	-	-	.	.
CCCCN(CC)CCCNC(=S)Nc1ccc2nc(N3CCN(C)CC3)cc(C)c2c1	-	-	-	-	.	.
O=C(O)C1CCN(c2nc(-c3ccccc3)nc3c2oc2ccccc23)CC1	-	-	-5.98	-	63.2%	-
O=C(NCCN1CCCC1=O)C1CCC(=O)N(CCc2cccc(F)c2)C1 (centres undefined)	-	-	-	-	.	.
COCCNC(=O)C(=O)NCC(c1ccc2c(c1)OCO2)N1CCN(c2ccc(F)cc2)CC1 (centres undefined)	-	-	-	-	.	.
CCOC(=O)N/N=C/c1ccc(OCCSc2ccc(Cl)cc2)c(OCC)c1	-	-	-5	-	-	-
COc1cc2c(cc1OC)/C(=C/C(=O)c1ccccc1F)NCC2	-	-	-5.3	-	51.8%	-
CN1CCN(CC(=O)Nc2nc(-c3c[nH]c4ccccc34)cs2)CC1	-	-	-5.4	-	64.3%	-
CCCc1cc(=O)[nH]c(SCC(=O)c2cc(C)n(CC(F)(F)F)c2C)n1	-	-	-6.3	-	-	-
CCOc1cc(/C=C2\N=C(SCC)SC2=O)cc([N+](=O)[O-])c1OC(C)=O	-	-	-	-	.	.
O=C(COC(=O)c1cc(=O)c2ccccc2o1)Nc1ccccc1F	-	.	.	-	.	.
COCCn1c(SCC(=O)Nc2ccc(F)cc2)nc2c([nH]c3ccccc32)c1=O	-	-	-	-	.	.
Cc1nnc(NC(=O)CSc2nnc3ncccn23)s1	-	-	-	-	.	.
CCc1cc(CNC(=O)c2ccc(OC)c(OC3CCN(C(C)C)CC3)c2)on1	-	-	-15.6	-	2.2%	-
CN1/C(=C/C(=O)c2nc(S(C)(=O)=O)ncc2Cl)C(C)(C)c2ccccc21	-	-	-11.1	-	54.2%	-
CCN1C(=O)[C@H]2[C@@H](c3ccc(-c4ccc5c(c4)OCO5)c(OC)c3)N[C@@](C)(C(=O)OC)[C@H]2C1=O	-	.	.	-	.	.
Fc1cccc(CSc2nc3ncccc3[nH]2)c1	-	-	-	-	.	.
CCn1cc(C(=O)NCCCN2CC(C)CC(C)C2)c(=O)c2cc(S(=O)(=O)N(C)C)ccc21 (centres undefined)	-	-	-	-	.	.
SMILES	T cell modulator	CHT PAM	CHT block	VLA-4 inh	CHT inh conf	HEK293 CHT ctr
CCOC(=O)c1c(N)c2cc([N+](=O)[O-])ccc2n1C	-	-	-	-	.	.
CC(=O)Nc1cccc(C(=O)OC(C)C(=O)Nc2ccc(S(=O)(=O)N3CCCC3)cc2)c1 (centres undefined)	-	-	-6.91	-	63.3%	-
CCCCNC(=O)/C(C#N)=C/c1ccc(-c2ccc(S(=O)(=O)N3CCOCC3)cc2)o1	-	-	-5	-	69%	-
COc1ccc(C(=O)N2CCCC(O)C2)cc1OC1CCN(C(C)C)CC1 (centres undefined)	-	-	-7.07	-	61.5%	-
CN1CCN(S(=O)(=O)c2ccc(NC(=O)c3ccc(Br)s3)cc2)CC1	.	-	-7.72	-	24.5%	-
CCCCCCCCN1[C@@H](CC(=O)O)c2ccc(C(F)(F)F)cc2S1(=O)=O	-	-	-6.1	-	64.7%	-
COc1ccc(NC(=O)CN2CCN(CC(=O)Nc3ccc(OC)cc3)CC2)cc1	-	-	-	-	.	.
CC(=O)NS(=O)(=O)c1ccc(NC(=S)NC(=O)Cc2ccccc2)cc1	-	-	-7.5	-	-	-
O=C(N/N=C\c1cccs1)c1ccccc1-n1cccc1	-	-	-5.34	-	-	-
O=C(OCc1cncs1)c1ccccc1Cl	-	-	-	-	.	.
Cc1ccc(CNC(=O)N[C@@H](Cc2ccccc2)C(=O)O)cc1	-	-	-16.2	-	59.9%	-
O=C1NC(c2ccccc2)=C(c2ccc3ccccc3n2)C(c2ccncc2)N1 (centres undefined)	-	-	-6.3	-	47%	-
CCN1CCN(CCCNC(=O)c2ccc(NC(=O)C3=C(C)OCCS3)cc2)CC1	-	-	-	-	.	.
COc1ccc(C(=O)NCc2cc(C(C)C)no2)cc1OC1CCN(C(C)C)CC1	-	.	.	-	.	.
O=S(=O)(NCc1ccc(F)cc1)c1ccccc1Br	-	.	.	-	.	.
COc1ccc(OCC(=O)Nc2ccc(S(=O)(=O)Nc3cc(C)on3)cc2)cc1	-	-	-	-	.	.
CCn1c(SCc2nc3scc(-c4ccccc4)c3c(=O)[nH]2)nnc1-c1cccs1	-	-	-7.3	-	-	-
COc1ccc(/C=C2/SC(=S)N(CCCC(=O)N3CCN(C)CC3)C2=O)cc1	-	-	-6.5	-	42%	-
Cc1onc(-c2ccccc2Cl)c1C(=O)Oc1cccc2cccnc12	-	-	-5.47	-	-	-
Cc1ccc2sc(N(CCCN(C)C)C(=O)c3ccc(Br)s3)nc2c1C	-	-	-	-	.	.
CN1CCN(C(=O)CCCN2C(=O)/C(=C/c3ccccc3)SC2=S)CC1	-	-	-6.6	-	46%	-
O=C1CCN(CCc2ccccc2)CCN1CCSc1ccccc1	-	-	-5.01	-	49.5%	-
Nc1c(-c2ccccc2)c(CSc2nc3ccccc3[nH]2)nn1-c1cccc(Cl)c1	-	-	-	-	.	.
CCOC(=O)c1c(NC(=O)c2cc(-c3ccc(O)cc3)on2)sc(C(C)=O)c1C	-	-	-	-	.	.
CC(Cl)C(=O)NNC(=O)CNS(=O)(=O)c1ccccc1 (centres undefined)	-	-	-	-	.	.
Nc1cc(-c2ccc(Cl)cc2)nn1S(=O)(=O)c1cccc2nsnc12	-	-	-	-	.	.
O=C(CSc1ccc2ccccc2c1)Nc1ccncc1	-	-	-6.05	-	52.2%	-
COc1ccc(C(=O)OCC(=O)NC(C)CCc2ccccc2)c(OC)c1 (centres undefined)	-	-	-5.73	-	-	-
Cc1ccc(S(=O)(=O)CCC(=O)OC(C)C(=O)N2CCc3ccccc32)cc1 (centres undefined)	-	-	-7.38	-	36.7%	-
O=C(COC(=O)c1cc(NS(=O)(=O)c2cccs2)ccc1O)Nc1ccccc1	-	-	-	-	.	.
